Assay outcomes (PubChem)
Sampled rows, rich in hits. Any-hit rate of the full collection: about 2.8%.
EP2 modulator: modulators of human EP2 prostaglandin E2 receptor; EP2-expressing cells, cAMP HTRF FRET, PGE2 co-stimulation; induction, % at 25 µM; 0.83% of 260,000 active; AID 940;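 active = compounds whose cAMP rise, as percent of the full-agonist control response, exceeds 60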;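 note: rat C6 glioma line stably carrying human EP2 under a CMV promoter; the protocol text gives 20 µM as final concentration; 100% = response of wells given 1 µM PGE2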
NPY Y1 blocker: antagonists of human neuropeptide Y receptor Y1; HEK293-CNG Y1 cells, membrane potential fluorescence; NPY at EC95, then isoproterenol; inhibition, % at 3.6 µM; 1% of 200,000 active;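 active = inhibition above the campaign mean inhibition of all tested compounds plus 3 SD, cut at about 20% in these data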;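 note: 0% = DMSO wells given NPY plus isoproterenol and 100% = isoproterenol alone without NPY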
Target sequence (P25929 whole entry, looked up): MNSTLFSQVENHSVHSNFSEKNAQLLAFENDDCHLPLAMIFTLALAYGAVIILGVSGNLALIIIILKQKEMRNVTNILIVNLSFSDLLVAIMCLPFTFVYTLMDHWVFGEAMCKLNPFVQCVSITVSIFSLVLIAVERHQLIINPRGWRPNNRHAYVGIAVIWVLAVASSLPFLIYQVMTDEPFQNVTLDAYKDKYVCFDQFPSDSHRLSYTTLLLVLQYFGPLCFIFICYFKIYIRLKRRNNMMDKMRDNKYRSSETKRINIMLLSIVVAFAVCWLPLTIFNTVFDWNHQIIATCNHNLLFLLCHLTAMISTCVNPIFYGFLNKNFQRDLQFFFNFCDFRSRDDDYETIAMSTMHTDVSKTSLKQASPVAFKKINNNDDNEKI
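Assay system: HEK293 cells with Y1 receptor plus CNG channel | Probe or stimulus: NPY (25 nM), isoproterenol (1 µM), Ro 20-1724 (25 µM) | Timing: Compound incubation 1 h at room temperature, readout 45 min post-stimulation | Measured by: Membrane-potential fluorescent dye readout | Benchmarks: High control isoproterenol alone, low control NPY with isoproterenol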
PGE2 EP2 inh: blocks the human prostaglandin E2 receptor EP2 | P43116 | C6 glioma cells expressing human EP2, cAMP TR-FRET; cells stimulated with saturating PGE2 | inhibition, % at 25 µM | 0.52% of 260,000 active;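 active = percent inhibition above 40 after rounding to a whole number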;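 note: rat C6 glioma host cells with rolipram phosphodiesterase inhibitor present; the protocol text gives 20 µM as final concentration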
NPY1 pot ag: human NPY-Y1 potentiation or agonism, primary screen; 0.37% of 220,000 active; activation, % at 3.6 µM; NPY-Y1 expressing cells, potentiator/agonist activation; P25929; in the data active = activation above about 33%, passing the limit was not always enough;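 note: cells stimulated with NPY at EC10 then isoproterenol at EC100; 0% = low agonist plus stimulus and 100% = saturating agonist plus stimulus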
NPY2 pot ag: human NPY-Y2 potentiation or agonism, primary screen; P49146; cells expressing NPY-Y2, potentiator/agonist read-out; activation, % at 3.6 µM; 0.45% of 220,000 active; AID 1359; in the data active = activation above about 27%;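 note: cells stimulated with NPY near EC25 plus isoproterenol at EC100; 0% = vehicle plus submaximal agonist and 100% = vehicle plus saturating agonist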
NPY-Y2 antag: antagonists of human neuropeptide Y receptor Y2. P49146. NPY-Y2 expressing cells, antagonist mode. inhibition, % at 2.7 µM. 0.99% of 140,000 active. AID 793; in the data active = inhibition above about 17%;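 note: 0% = vehicle with agonist challenge and 100% = reference antagonist with challenge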
EP2 confirm: EP2 receptor cAMP induction, counter-screens negative; calls only at 20 µM (by protocol); shares compounds with EP2 modulator; AID 1080; 47% of 1,300 active; C6 glioma EP2 cells, cAMP HTRF induction; plus low (about EC15) PGE2 agonist;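 active = cAMP induction above 50% in the main assay while under 30% in all four parallel counter assays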;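 note: rat C6 glioma cells stably expressing human EP2 receptor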
Active calls of the source: *; i = inactive; / = not tested or not shown; + = active, no number; ! = not confirmed by another sample.

SMILES	EP2 modulator	NPY Y1 blocker	PGE2 EP2 inh	NPY1 pot ag	NPY2 pot ag	NPY-Y2 antag	EP2 confirm
Nc1ccccc1CCCC(=O)O	107*	/	12	/	/	/	i
C=CCn1c(SCC(=O)Nc2ccc(Cl)cc2)nc2sc(C)cc2c1=O	-32	/	21	/	/	/	/
COc1ccc(-c2nc(NC(C)=O)sc2-c2ccccc2)cc1	62*	-1	10	4	17	/	i
Cc1cccc(NC(=O)C2CCN(S(=O)(=O)c3cccc4nsnc34)CC2)n1	-35	5	/	-33	2	-2	/
CCCC(O)(CCC)C(=O)NN(C(=O)CCl)c1ccccc1	12	1	8	1	-8	4	/
CC(C)Oc1nc(-c2ccccc2O)nc2ccccc12	80*	-1	10	-14	-1	1	+
CCCn1c(Nc2nc3ccccc3n2C)nc2ccccc21	71*	1	8	-5	-8	2	i
O=C(O)CCCC(=O)Nc1ccccc1N1CCCC1	7	/	9	/	/	/	/
COC(=O)c1c(-c2ccc(C)cc2)csc1NC(=S)NC(=O)c1cccnc1	35	/	4	/	/	/	/
CCOC(=O)C1=C(N)N2C(=O)C(C)SC2=C(C(=O)OC)C1c1ccccc1OC (centres undefined)	88*	3	7	10	8	3	+
CCC(=O)Oc1ccc(C(CC)C(CC)c2ccc(OC(=O)CC)cc2)cc1 (centres undefined)	69*	4	9	-14	8	3	+
COc1ccc(-c2ccc(=O)n(CC3CCN(C(=O)N4CCOCC4)CC3)n2)cc1OC	31	/	/	/	/	/	/
O=C(CNC1CC1)NCc1cccs1	2	/	11	/	/	/	/
COc1ccc2c3c([nH]c2c1)C1CC2C(CC(O)C(OC)C2C(=O)O)CN1CC3 (centres undefined)	-17	/	13	0	-21	/	/
COC(=O)N/N=C/c1cn(Cc2ccccc2F)c2ccccc12	-42	/	8	-4	29	/	/
COc1ccc(-c2cc(=Nc3ccc(C)cc3)c3ccccc3o2)cc1	28	10	12	21	14	7	/
O=c1[nH]c(=S)c2c(n1-c1ccccc1)CCC2	82*	-5	33	-6	1	0	i
O=c1cc(N2CCCCC2)c(-c2ccccc2)nn1Cc1ccccc1	82*	-1	9	-2	-4	/	+
O=C1COc2ccccc2N1Cc1ccccc1Cl	68*	6	7	-2	2	2	i
O=C(/C(N=Nc1cccc(C(F)(F)F)c1)=C(/O)c1cccs1)C(F)(F)F	-8	/	7	24	1	/	/
CC(=O)NC(C)CCc1ccccc1 (centres undefined)	-17	/	6	-7	-12	/	/
CC(C)c1ccc(C(=O)Nc2cccc(NC(=O)c3ccco3)c2)cc1	-107	/	23	/	/	/	/
Cc1ccc(CNC(=O)c2cc3c(=O)n4ccccc4nc3n(Cc3ccco3)c2=N)cc1	/	/	16	/	/	/	/
CN(C)CCNc1oc(-c2ccccc2F)nc1C#N	0	-1	5	3	2	0	/
CCCn1c(SCC(=O)Nc2cccc(Cl)c2C)nnc1-c1ccncc1	-5	/	12	/	/	/	/
SMILES	EP2 modulator	NPY Y1 blocker	PGE2 EP2 inh	NPY1 pot ag	NPY2 pot ag	NPY-Y2 antag	EP2 confirm
Cc1cc(SCC(=O)c2ccccc2)nc2ccccc12	57	/	12	/	/	/	i
CCOC(=O)c1ccccc1NC(=O)C(C)Oc1ccccc1 (centres undefined)	54	-6	14	-19	1	2	+
CCOC(=O)C1=C(C)NC(C)=C(C(=O)OC)C1c1cccc(Cl)c1Cl (centres undefined)	65*!	-3	9	-14	-3	3	i
OC(Cc1ccccc1)(Cc1ccccc1)c1ccccc1	59	/	9	/	/	/	i
COc1cc(/C=N\Nc2nc3ccccc3[nH]2)cc(OC)c1OC	-75	2	17	-20	-5	1	/
CC1(C)CC(=O)C2=C(C1)OC(N)=C(C#N)C21C(=O)N(Cc2ccccc2)c2ccccc21 (centres undefined)	3	/	10	/	/	/	/
COc1ccc(-c2sc(NC(C)=O)nc2-c2ccccc2)cc1	33	0	14	-9	15	-1	/
COC(=O)c1ccc(Oc2cc(C)nc(NCc3ccccc3)n2)cc1	70*	-1	11	21	16	5	+
COc1ccc(C)cc1-n1c(=O)c2ccccc2c2ccccc2c1=O	74*	3	5	-12	1	/	i
Cc1cccn2c(CNCCCn3ncc4ccccc43)c(C(=O)N3CCCCC3)nc12	1	1	3	-1	-5	/	/
O=[N+]([O-])c1cc(-c2nnc(N3CCOCC3)c3ccccc23)ccc1N1CCOCC1	-20	-1	16	4	2	/	/
O=C(c1ccco1)N1N=C(c2ccc(Br)cc2)CC1(O)C(F)(F)F (centres undefined)	86*	13	11	-11	-5	/	+
CCOC(=O)c1c(-c2ccc(C)cc2)csc1NC(=O)CCN1CC(C)OC(C)C1 (centres undefined)	86*	6	6	-30	-26	8	+
S=c1[nH]nc(CSc2nc3ccccc3s2)n1Cc1ccccc1	54	15	10	-8	-4	5	i
CCOc1ccccc1NC(=O)c1sc(NC(C)=O)c(C(=O)OC)c1C	15	/	10	/	/	/	/
CC1=CC2C(CC1=O)C(C)=CCC2C(C)C (centres undefined)	55	/	2	/	/	/	+
CCC(C)(C(=O)NC1CCCCC1)N(C(=O)C1CCC(=O)N1)c1ccccc1 (centres undefined)	67*	-1	7	-1	7	-2	i
COc1ccc(-c2nnc(SCC(C)=O)n2C)cc1	-23	/	12	/	/	/	/
CCOC(=O)c1cc(C(=O)OCC)c2cc(Br)ccc2n1	45	12	13	-46	-46	12	/
Cc1ccc(-c2nn(-c3ccccc3)cc2CN(Cc2ccccc2)C(=O)c2ccco2)o1	80*	16	9	-45	-1	14	+
CCc1nn(CC(=O)NCc2cccs2)c(=O)c2cc3oc(C)cc3n12	-24	/	/	/	/	/	/
CCOC(=O)c1c(/N=C/C2C(=O)CCCC2=O)sc2c1CCCC2	52	2	3	-5	9	/	i
CCCn1c2ccccc2c2nc3ccccc3nc21	78*	11	20	-11	-14	1	+
COc1ccc(NCc2ccc(O)c3ncccc23)cc1	-36	/	11	/	/	/	/
Cc1ccc(-c2nn(-c3ccccc3)cc2/C=N/n2c(-c3cccs3)n[nH]c2=S)cc1	60	/	6	-11	-19	/	/
C#CCSc1nc(Cc2ccc(Cl)cc2)nc2ccccc12	67*	-6	3	-15	9	2	+
